Sampled rows, rich in hits. Any-hit rate of the full collection: about 1.4%.
CHT inh: inhibitors of human choline transporter CHT; Q9GZV3; CHT-expressing cells, membrane potential dye, choline response; stronger effect = lower value; B-score at 10 µM; actives 0.86% (n = 310,000); AID 488975;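 active = B-score over 3 SD under the library average, and starting fluorescence ratio not unusually high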;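 also: choline stimulus applied at its EC90 after an EC20 pre-addition; B-score computed on integrated fluorescence ratio after choline addition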
Target sequence (Q9GZV3 whole entry, looked up): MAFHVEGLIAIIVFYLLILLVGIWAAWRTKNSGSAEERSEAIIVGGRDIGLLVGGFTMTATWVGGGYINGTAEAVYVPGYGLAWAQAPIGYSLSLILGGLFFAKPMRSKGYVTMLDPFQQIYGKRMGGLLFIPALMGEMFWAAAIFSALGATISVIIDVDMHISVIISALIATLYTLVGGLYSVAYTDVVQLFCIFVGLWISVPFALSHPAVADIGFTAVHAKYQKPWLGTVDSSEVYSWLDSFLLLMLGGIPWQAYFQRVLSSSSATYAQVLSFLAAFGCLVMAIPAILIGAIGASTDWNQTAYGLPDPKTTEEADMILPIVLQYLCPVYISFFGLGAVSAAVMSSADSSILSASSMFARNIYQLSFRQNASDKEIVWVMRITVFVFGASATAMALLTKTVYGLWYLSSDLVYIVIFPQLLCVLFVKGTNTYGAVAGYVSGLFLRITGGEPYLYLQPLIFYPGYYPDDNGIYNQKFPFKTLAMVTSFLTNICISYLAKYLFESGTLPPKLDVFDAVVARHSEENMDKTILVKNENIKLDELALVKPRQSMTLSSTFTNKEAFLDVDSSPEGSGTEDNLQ
TNAP inh no acc: inhibitors of human TNAP without phosphate acceptor. purified TNAP, CDP-star luminescence, 30 min. AID 1012. P05186. inhibition, % at 20 µM. actives 0.26% (n = 200,000);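 active = tissue-nonspecific alkaline phosphatase inhibition above about 50% at 20 µM in the single-dose screen, limit read from the data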;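 also: 0% = DMSO negative control and 100% = EDTA positive control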
ABCB6 inh MLPCN: blocks the human ABCB6 transporter; fluorescence ratio to DMSO, % at 10 µM; Q9NP58; K562-ABCB6 porphyrin accumulation, flow cytometry, 1 h; stronger effect = lower value; actives 0.19% (n = 360,000);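 active = fluorescence ratio to DMSO below 75%, the collection mean minus 3 SD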;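 also: signal is porphyrin accumulated inside mitochondria; 100% equals median channel fluorescence of DMSO control wells; lower ratio means ABCB6 inhibition with less porphyrin fluorescence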
TNAP inh hi DEA: blocks human TNAP under high phosphate acceptor concentration. actives 0.03% (n = 200,000). P05186. inhibition, % at 20 µM. purified TNAP, CDP-star luminescence, 1 M DEA. AID 1135;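 active = over 50% inhibition of tissue-nonspecific alkaline phosphatase at 20 µM in the single-dose screen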;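 also: plate controls were DMSO wells for no effect and EDTA-quenched wells as full inhibition for full effect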
TNAP act hiacc: increases human TNAP activity under high phosphate acceptor concentration; 200,000 tested, under 10 active; purified TNAP, CDP-star luminescence, 1 M DEA, 30 min; stronger effect = higher value; 0 = EDTA background, 1 = DMSO-only activity; activation factor at 20 µM; AID 1136;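 active = activation factor at least 2 at 20 µM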
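Dosing: 20 µM single point. System: human TNAP. Amount: TNAP 1/800 final. Incubation: 30 min, room temperature. Read-out: TNAP activation factor scaled between EDTA and DMSO control wells. Signal: luminescence from CDP-star hydrolysis. Medium: 1 M DEA, pH 9.8, Mg2+, Zn2+. Control set: EDTA negative control, DMSO positive control.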
CHT PAM: human CHT allosteric activation; B-score at 10 µM; CHT-expressing cells, membrane potential dye, choline EC20; stronger effect = higher value; LV-AA mutant CHT in HEK293 cells; actives 0.49% (n = 310,000); Q9GZV3;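 active = initial fluorescence not abnormally high and integrated response B-score, plate-corrected, over 3 SD above library mean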
CHT block conf: confirmation of human choline transporter CHT inhibitors; shares compounds with CHT inh; CHT activity remaining % of control (stronger effect = lower value), % at 10 µM; AID 493221; CHT-expressing cells, choline membrane potential dye; LV-to-AA substituted CHT, HEK293 cells; actives 70% (n = 2,400);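 active = choline transporter activity left, mean of duplicates at 10 µM, below buffer-only control mean minus 3 SD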;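 also: depolarization triggered by choline at its EC90 following an EC20 pre-addition; 0% = hemicholinium-3 full block and 100% = buffer-only control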
HEK293 MPD ctr: CHT inhibitor counter-screen hit in parental HEK293 cells; shares compounds with CHT inh; membrane potential dye, choline response; active = decrease or increase beyond buffer ±3SD; membrane potential ratio readout (active if shifted either direction beyond buffer ±3SD; no single direction) at 10 µM; actives 4% (n = 2,400); AID 493222;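 also: parental cells lack the transporter so any hit is non-specific; ratio is peak minus trough fluorescence over baseline after EC90 choline challenge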
The depositor's hits bear a star; i = inactive; · = not tested or not shown.

SMILES | CHT inh | TNAP inh no acc | ABCB6 inh MLPCN | TNAP inh hi DEA | TNAP act hiacc | CHT PAM | CHT block conf | HEK293 MPD ctr
CCCCn1ccnc1C(=O)c1cc(S(=O)(=O)N2CCOCC2)ccc1C | i | -21 | 97 | -5 | 1.1 | i | · | ·
CCN(CC)c1ccc(C2C3CCCCC3(O)CCN2CC(=O)N2CCCCC2)cc1 (configuration not stated) | -5.9* | -8 | 110 | -9 | 1.1 | i | i | i
O=C(NCc1ccc2c(c1)OCO2)c1ccc(COc2cc(Cl)ccc2Cl)o1 | -5.1* | 2 | 92 | -5 | 1.1 | i | i | i
O=C(C[n+]1cccc2ccccc21)c1ccc(Br)cc1 | -9.3* | · | 213 | · | · | i | 26%* | i
O=C(Nc1ccccc1Br)C1CCCN1S(=O)(=O)c1cccc2nsnc12 (configuration not stated) | -7.9* | · | 91 | · | · | i | 23%* | i
CCCS(=O)(=O)NC(=O)C1(C)CCCN(C(=O)c2cccc(C(F)(F)F)c2)C1 (configuration not stated) | · | · | 76 | · | · | · | · | ·
CC(=O)c1ccc(NC(=O)CSc2ccc(-c3ccc(-n4cccn4)cc3)nn2)cc1 | i | · | 98 | · | · | i | · | ·
CCOC(=O)c1[nH]c(C)c(C(=O)C(C)C)c1C | i | -12 | 93 | -3 | 1 | i | · | ·
CCc1cc(CNC(=O)c2ccc(OC)c(OC3CCN(C(C)C)CC3)c2)on1 | -16* | · | 105 | · | · | i | 2.2%* | i
NS(=O)(=O)c1ccc(CCNCc2cc(Cl)ccc2OCc2ccccc2)cc1 | -6.5* | · | 98 | · | · | i | 50%* | i
COc1ccccc1NC(=O)COC(=O)Cc1cccs1 | i | -9 | 101 | -2 | 1 | i | · | ·
Cn1c(=O)c(=O)n(C)c2cc(N3CCCC3)c(NS(=O)(=O)c3ccc(F)cc3)cc21 | i | · | 99 | · | · | i | · | ·
O=C(Nc1ccc(S(=O)(=O)Nc2cnc3ccccc3n2)cc1)c1ccc(Cl)cc1Cl | -13* | · | 103 | · | · | i | -9.5%* | i
O=S(=O)(Nc1ccc(-c2csc(-c3ccccc3)n2)cc1)c1ccc(F)cc1 | i | -4 | 95 | 4 | 1 | i | · | ·
COc1ccc(-n2c(C)cc(C(=O)CSc3nnc(-c4ccoc4C)n3C)c2C)cc1 | -5.1* | -11 | 94 | -3 | 1 | i | 66%* | i
COc1ccc(N2CCN(c3ccnc4cc(Cl)ccc34)CC2)cc1 | i | · | 102 | · | · | i | · | ·
Cc1cccc(-c2nnc3n2N=C(c2ccccc2)CS3)c1 | i | -8 | 96 | -7 | 1.1 | i | · | ·
O=C(Nc1ccc(F)cc1F)c1csc(-c2ccncc2)n1 | i | -10 | 98 | -4 | 1 | i | · | ·
COc1ccc(S(=O)(=O)/N=C2/NC(=O)/C(=C\c3cc(OC)c(OC)cc3[N+](=O)[O-])S2)cc1 | i | -2 | 100 | 0 | 1 | i | · | ·
CSc1ncc(Cl)c(C(=O)Nc2cccc3ccccc23)n1 | i | -6 | 101 | 4 | 1 | i | · | ·
CCOC1=C2[C@@H](CN(S(=O)(=O)c3ccc(C)cc3)[C@H]2c2cccs2)[C@H]2C(=O)N(c3ccccc3)C(=O)[C@H]2C1 | · | · | 101 | · | · | · | · | ·
COC(=O)c1ccc(Oc2ccc(S(=O)(=O)N3CCCCC3)cc2N)cc1 | i | · | 91 | · | · | i | · | ·
CC(CC(=O)Nc1ccc2c(c1)c(=O)n(C)n2-c1cccs1)c1ccccc1 (configuration not stated) | · | · | 100 | · | · | · | · | ·
Nc1c(C(=O)NCCN2CCOCC2)c2nc3ccccc3nc2n1CCc1ccccc1F | -7.8* | -10 | 100 | -7 | 1.1 | i | 30%* | i
CC1CCN(S(=O)(=O)c2nnc(NC(=O)c3cccc([N+](=O)[O-])c3)s2)CC1 | -9.6* | · | 99 | · | · | i | 60%* | i
SMILES | CHT inh | TNAP inh no acc | ABCB6 inh MLPCN | TNAP inh hi DEA | TNAP act hiacc | CHT PAM | CHT block conf | HEK293 MPD ctr
CCN(CC)CCNC(=S)Nc1ccc2nc(N3CCCC3)cc(C)c2c1 | i | 4 | 101 | -5 | 1.1 | i | · | ·
CC1CCCN(C(=O)C2CCC(CNc3c(N4CCCCC4)c(=O)c3=O)CC2)C1 (configuration not stated) | -6* | · | 96 | · | · | i | i | i
O=C1c2cccc3c(Nc4ccccc4Cl)c([N+](=O)[O-])cc(c23)C(=O)N1CCO | -5.5* | 18 | 97 | 29 | 0.7 | i | 71%* | i
CCOc1ccc(Nc2cc(C)nc(-n3nc(C)cc3C)n2)cc1 | -6.1* | -4 | 89 | -6 | 1.1 | i | i | i
COc1ccc(CN2CCNC(=O)C2CC(=O)N(C)CCCN2CCOCC2)cc1C (configuration not stated) | i | · | 97 | · | · | i | · | ·
O=C(O)CCN1C(=O)CC(N2C(=O)/C(=C/c3ccc(Cl)cc3)SC2=S)C1=O (configuration not stated) | -6.2* | 64* | 100 | 4 | 1 | i | 58%* | i
CNc1cc(Cl)nc(SC)n1 | -12* | -5 | 105 | -3 | 1 | i | -0.4%* | i
CC(=O)N/C(=C\c1ccccc1)C(=O)OC(C)C(=O)Nc1ccccc1F (configuration not stated) | · | · | 93 | · | · | · | · | ·
CC(NC(=O)Cc1ccc(S(=O)(=O)N2CCOCC2)s1)c1ccc(Cl)c(Cl)c1 (configuration not stated) | -7.1* | · | 102 | · | · | i | 57%* | i
CNc1nc(Nc2ccc(C(C)=O)cc2)nc(OC(C(F)(F)F)C(F)(F)F)n1 | i | -8 | 95 | -2 | 1 | i | · | ·
NS(=O)(=O)c1ccc(CNc2ccc3ccccc3n2)cc1 | -9.3* | · | 81 | · | · | i | 21%* | i
COC(=O)C1=C(N)Oc2cc(C)n(CCc3ccccc3)c(=O)c2C1c1cccnc1 (configuration not stated) | -5.2* | -12 | 110 | -7 | 1.1 | i | 69%* | i
COC(=O)COc1cccc(NC(=O)c2cccc(C)c2)c1 | i | -6 | 97 | 0 | 1 | i | · | ·
Cc1cccc(NC(=O)C2C3CCC4C(CCC32)C4(Cl)Cl)c1 (configuration not stated) | i | -8 | 98 | -4 | 1 | i | · | ·
O=C(C[n+]1cccc(CNC(=O)c2ccc(OC(F)F)cc2)c1)Nc1cccc(C(F)(F)F)c1 | i | 0 | 99 | 0 | 1 | i | · | ·
COc1ccc(C)cc1NC(=O)CNC(c1ccccc1)c1ccc(C)cc1 (configuration not stated) | i | · | 101 | · | · | i | · | ·
Cc1ccccc1N(C)S(=O)(=O)c1ccc2[nH]cc(C(=O)NCC3CCCO3)c(=O)c2c1 (configuration not stated) | -7* | -4 | 102 | 0 | 1 | i | 68%* | i

Source: PubChem (several laboratories)
